Data taken from ChEMBL document CHEMBL4431355, “Design and synthesis of benzylpiperidine inhibitors targeting the menin-MLL1 interface” (Bioorg Med Chem Lett, 2016).

Key:
[1] = target: Menin/Histone-lysine N-methyltransferase MLL (Homo sapiens, UniProt O00255); assay: Inhibition of human recombinant full length menin/MLL1 (unknown origin) interaction using Ac-SRWRFPARPGTGRR-Ahx-Ahx-K-FAM as substrate after 15 mins by fluorescence polarization binding assay; assay type: protein assay
MV4-11 = assay: Antiproliferative activity against human MV4-11 cells expressing MLL-AF4 after 7 days by MTS assay; assay type: functional, cell-based; conditions: for IC50: MV4-11, 168 h
How it was run: (§1)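 Cells exposed to compounds for 7 days in a proliferation assay. IC50 is given as mean ± SD of triplicate determinations. K562 cells were tested up to 20 μM.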

K562 = assay: Antiproliferative activity against human K562 cells after 7 days by MTS assay; assay type: functional, cell-based; conditions: K562, 168 h; how it was run: as §1
[2] = target: T1, Menin/Histone-lysine N-methyltransferase MLL (Homo sapiens) (UniProt O00255+Q03164); assay: Inhibition of menin/MLL1 interaction in human MV4-11 cells assessed as reduction in HOXA9 mRNA level after 6 days by qRT-PCR analysis; assay type: cell-based
T1 sequence (O00255 whole entry): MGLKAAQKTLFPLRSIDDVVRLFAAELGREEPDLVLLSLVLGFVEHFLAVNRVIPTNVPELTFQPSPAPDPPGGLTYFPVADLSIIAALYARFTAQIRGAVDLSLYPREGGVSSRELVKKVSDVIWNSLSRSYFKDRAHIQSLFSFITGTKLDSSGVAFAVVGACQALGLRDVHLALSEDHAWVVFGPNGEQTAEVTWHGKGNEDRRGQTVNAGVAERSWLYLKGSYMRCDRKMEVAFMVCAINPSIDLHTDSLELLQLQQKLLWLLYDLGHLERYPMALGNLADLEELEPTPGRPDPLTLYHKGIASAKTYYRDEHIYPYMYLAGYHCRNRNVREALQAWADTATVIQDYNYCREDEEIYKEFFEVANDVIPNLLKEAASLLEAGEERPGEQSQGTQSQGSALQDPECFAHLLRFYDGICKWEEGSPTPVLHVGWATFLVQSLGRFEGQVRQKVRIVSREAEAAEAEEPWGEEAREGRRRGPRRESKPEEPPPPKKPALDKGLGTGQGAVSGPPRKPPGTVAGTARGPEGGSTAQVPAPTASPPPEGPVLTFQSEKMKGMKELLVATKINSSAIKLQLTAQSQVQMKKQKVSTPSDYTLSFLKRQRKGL
T1 sequence (Q03164 1-2718 partner limits assumed): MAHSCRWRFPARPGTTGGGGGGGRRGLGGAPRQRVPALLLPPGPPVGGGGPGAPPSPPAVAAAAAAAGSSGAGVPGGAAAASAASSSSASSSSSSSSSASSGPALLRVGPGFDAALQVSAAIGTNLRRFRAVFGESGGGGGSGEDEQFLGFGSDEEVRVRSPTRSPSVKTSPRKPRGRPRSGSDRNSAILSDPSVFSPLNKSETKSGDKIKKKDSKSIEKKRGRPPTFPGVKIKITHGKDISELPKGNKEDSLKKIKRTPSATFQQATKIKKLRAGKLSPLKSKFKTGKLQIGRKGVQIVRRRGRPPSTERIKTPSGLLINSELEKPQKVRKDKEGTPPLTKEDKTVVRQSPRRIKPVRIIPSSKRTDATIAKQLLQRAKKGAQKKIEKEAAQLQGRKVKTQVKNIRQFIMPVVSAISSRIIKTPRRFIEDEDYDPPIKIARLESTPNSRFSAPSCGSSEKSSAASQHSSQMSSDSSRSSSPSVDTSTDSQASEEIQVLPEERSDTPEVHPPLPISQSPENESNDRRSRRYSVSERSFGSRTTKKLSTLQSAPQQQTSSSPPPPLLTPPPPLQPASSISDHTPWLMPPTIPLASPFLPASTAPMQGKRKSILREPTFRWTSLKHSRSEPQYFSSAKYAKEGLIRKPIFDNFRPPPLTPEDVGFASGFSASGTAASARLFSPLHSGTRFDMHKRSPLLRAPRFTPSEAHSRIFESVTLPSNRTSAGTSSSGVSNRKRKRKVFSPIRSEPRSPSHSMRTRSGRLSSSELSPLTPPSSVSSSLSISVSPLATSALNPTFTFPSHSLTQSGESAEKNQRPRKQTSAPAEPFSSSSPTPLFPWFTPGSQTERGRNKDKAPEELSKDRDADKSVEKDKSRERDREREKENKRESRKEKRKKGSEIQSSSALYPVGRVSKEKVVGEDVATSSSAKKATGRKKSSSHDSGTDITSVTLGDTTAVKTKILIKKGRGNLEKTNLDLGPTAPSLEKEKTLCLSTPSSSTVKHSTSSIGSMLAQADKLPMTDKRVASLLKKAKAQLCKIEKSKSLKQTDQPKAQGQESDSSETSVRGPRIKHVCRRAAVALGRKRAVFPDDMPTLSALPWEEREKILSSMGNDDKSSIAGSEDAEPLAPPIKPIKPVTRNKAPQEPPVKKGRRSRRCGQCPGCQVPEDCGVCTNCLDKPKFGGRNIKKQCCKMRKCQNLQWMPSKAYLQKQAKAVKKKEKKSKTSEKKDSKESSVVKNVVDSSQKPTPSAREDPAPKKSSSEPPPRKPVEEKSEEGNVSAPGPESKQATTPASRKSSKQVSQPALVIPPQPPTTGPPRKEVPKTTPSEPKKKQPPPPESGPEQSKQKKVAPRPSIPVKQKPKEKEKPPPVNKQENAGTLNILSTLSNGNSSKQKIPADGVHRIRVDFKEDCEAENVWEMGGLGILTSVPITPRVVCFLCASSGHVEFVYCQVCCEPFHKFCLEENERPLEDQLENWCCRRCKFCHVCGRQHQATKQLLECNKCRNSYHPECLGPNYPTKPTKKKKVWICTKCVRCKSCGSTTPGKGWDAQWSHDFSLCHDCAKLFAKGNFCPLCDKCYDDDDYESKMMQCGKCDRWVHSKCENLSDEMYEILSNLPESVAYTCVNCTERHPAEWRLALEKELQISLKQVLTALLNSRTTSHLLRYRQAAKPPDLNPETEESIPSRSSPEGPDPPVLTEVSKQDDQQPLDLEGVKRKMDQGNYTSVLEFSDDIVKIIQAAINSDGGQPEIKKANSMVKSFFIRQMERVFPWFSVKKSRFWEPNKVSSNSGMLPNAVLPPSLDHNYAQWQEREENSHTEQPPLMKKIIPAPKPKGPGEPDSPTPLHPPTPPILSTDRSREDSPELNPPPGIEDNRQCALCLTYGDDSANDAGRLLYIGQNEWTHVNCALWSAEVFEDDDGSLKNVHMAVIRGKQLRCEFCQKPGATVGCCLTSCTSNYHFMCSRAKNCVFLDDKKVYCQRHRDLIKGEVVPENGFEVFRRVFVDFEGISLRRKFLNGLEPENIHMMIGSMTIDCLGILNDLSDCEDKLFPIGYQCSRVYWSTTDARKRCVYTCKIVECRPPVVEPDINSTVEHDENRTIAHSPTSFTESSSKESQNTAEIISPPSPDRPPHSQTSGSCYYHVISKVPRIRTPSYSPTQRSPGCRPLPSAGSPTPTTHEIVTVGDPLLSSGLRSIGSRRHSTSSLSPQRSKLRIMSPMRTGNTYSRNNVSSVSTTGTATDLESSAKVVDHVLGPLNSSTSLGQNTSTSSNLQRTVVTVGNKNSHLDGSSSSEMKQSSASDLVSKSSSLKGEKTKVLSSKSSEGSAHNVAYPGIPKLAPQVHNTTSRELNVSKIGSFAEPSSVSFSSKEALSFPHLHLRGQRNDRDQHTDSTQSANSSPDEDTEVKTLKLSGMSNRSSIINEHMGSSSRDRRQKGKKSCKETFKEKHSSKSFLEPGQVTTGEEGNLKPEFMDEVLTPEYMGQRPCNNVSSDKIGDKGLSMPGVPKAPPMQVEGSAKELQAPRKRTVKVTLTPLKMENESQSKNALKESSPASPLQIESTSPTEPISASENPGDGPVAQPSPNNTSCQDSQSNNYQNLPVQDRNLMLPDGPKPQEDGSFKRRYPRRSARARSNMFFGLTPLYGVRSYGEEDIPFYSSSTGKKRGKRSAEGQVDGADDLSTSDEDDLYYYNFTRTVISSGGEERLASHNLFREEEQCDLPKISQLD
T1 sequence (Q03164 2719-3969 partner limits assumed): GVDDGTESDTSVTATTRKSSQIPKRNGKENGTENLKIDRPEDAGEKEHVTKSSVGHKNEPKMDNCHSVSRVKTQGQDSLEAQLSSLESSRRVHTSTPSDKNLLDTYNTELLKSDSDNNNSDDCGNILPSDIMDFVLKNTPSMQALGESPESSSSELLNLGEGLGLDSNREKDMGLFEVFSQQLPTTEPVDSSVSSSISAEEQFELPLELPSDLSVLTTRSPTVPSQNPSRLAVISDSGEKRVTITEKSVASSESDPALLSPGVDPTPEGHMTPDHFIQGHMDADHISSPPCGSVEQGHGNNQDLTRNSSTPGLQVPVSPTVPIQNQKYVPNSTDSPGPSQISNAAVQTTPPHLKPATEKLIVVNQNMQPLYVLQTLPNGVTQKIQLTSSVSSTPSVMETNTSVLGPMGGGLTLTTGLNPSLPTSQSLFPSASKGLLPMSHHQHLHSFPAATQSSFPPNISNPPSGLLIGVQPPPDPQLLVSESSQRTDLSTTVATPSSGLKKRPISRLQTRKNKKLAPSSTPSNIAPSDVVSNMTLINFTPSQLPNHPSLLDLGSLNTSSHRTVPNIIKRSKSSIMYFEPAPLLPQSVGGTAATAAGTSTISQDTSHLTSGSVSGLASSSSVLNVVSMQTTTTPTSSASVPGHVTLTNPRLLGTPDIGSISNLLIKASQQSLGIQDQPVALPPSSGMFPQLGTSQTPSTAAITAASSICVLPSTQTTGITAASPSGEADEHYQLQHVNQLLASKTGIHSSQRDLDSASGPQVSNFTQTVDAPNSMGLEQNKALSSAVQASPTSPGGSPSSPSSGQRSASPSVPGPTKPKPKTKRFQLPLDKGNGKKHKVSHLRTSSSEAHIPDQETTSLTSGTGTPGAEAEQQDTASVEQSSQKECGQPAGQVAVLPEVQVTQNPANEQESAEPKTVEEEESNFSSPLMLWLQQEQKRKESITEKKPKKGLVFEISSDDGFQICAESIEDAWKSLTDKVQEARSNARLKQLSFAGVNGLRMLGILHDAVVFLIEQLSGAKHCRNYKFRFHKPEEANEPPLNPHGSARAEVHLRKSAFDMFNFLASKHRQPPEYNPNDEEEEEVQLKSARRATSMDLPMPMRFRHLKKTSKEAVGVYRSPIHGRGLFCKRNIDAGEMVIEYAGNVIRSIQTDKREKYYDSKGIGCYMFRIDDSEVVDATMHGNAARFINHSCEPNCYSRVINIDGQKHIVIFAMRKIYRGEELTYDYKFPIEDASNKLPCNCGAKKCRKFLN
How it was run: (§2)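 MV-4-11 cells incubated with compound for 6 days. HOXA9 expression measured by quantitative real-time PCR, normalized to β-actin and expressed relative to DMSO-treated cells. Triplicate means ± SD; experiment repeated 3 times.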

[3] = target: T1, Menin/Histone-lysine N-methyltransferase MLL (Homo sapiens); assay: Inhibition of menin/MLL1 interaction in human MV4-11 cells assessed as reduction in HOXA9 mRNA level at 10 uM after 6 days by qRT-PCR analysis relative to control; assay type: cell-based; how it was run: as §2
[4] = target: T1, Menin/Histone-lysine N-methyltransferase MLL (Homo sapiens); assay: Inhibition of human recombinant full length menin/MLL1 (unknown origin) interaction using Ac-SRWRFPARPGTGRR-Ahx-Ahx-K-FAM as substrate at 20 uM after 15 mins by fluorescence polarization binding assay; assay type: protein assay

Sequence of Menin/Histone-lysine N-methyltransferase MLL (O00255 whole entry): as the sequence (O00255 whole entry) above
Sequence of Menin/Histone-lysine N-methyltransferase MLL (Q03164 1-2718 partner limits assumed): as the sequence (Q03164 1-2718 partner limits assumed) above
Sequence of Menin/Histone-lysine N-methyltransferase MLL (Q03164 2719-3969 partner limits assumed): as the sequence (Q03164 2719-3969 partner limits assumed) above

Row | SMILES | IC50 [1] [nM] | IC50 (MV4-11) [nM] | IC50 (K562) [µM] | also measured
1 | CN(C)CCOc1cccc(CN2CCC(Nc3ncnc4sc(CC(F)(F)F)cc34)CC2)c1 | 780 | 3490 | > 20 | –
2 | N#Cc1ccc(NCCCN2CCN(c3ncnc4sc(CC(F)(F)F)cc34)CC2)cc1 | 1540 | 2690 | > 20 | –
3 | CN1CCC(Oc2cccc(CN3CCC(Nc4ncnc5sc(CC(F)(F)F)cc45)CC3)c2)CC1 | 2350 | – | – | –
4 | FC(F)(F)Cc1cc2c(NC3CCN(Cc4ccsc4)CC3)ncnc2s1 | 220 | 790 | > 20 | Activity (MV4-11): Dose-dependent effect; inhibition [2]: Dose-dependent effect; inhibition [3]: 70%
5 | FC(F)(F)Cc1cc2c(NC3CCN(Cc4cccc(OC5CCNCC5)c4)CC3)ncnc2s1 | 13400 | – | – | –
6 | FC(F)(F)Cc1cc2c(NC3CCN(Cc4cccc5ccccc45)CC3)ncnc2s1 | – | – | – | inhibition [4]: 2.4%
7 | N#Cc1ccc(CN2CCC(Nc3ncnc4sc(CC(F)(F)F)cc34)CC2)cc1 | – | – | – | inhibition [4]: 25%
8 | FC(F)(F)Cc1cc2c(NCC3CCN(Cc4ccc(C(F)(F)F)cc4)CC3)ncnc2s1 | – | – | – | inhibition [4]: 18.5%
9 | COc1ccc(CN2CCC(CNc3ncnc4sc(CC(F)(F)F)cc34)CC2)cc1 | 1070 | 1280 | > 20 | –
10 | N#Cc1ccc(OCCN2CCN(c3ncnc4sc(CC(F)(F)F)cc34)CC2)cc1 | > 20000 | – | – | –
11 | NCCCOc1cccc(CN2CCC(Nc3ncnc4sc(CC(F)(F)F)cc34)CC2)c1 | 670 | 390 | > 20 | Activity (MV4-11): Dose-dependent effect; inhibition [2]: Dose-dependent effect
12 | C#CCN1CCC(Nc2ncnc3sc(CC(F)(F)F)cc23)CC1 | – | – | – | inhibition [4]: 31.3%
13 | FC(F)(F)Cc1cc2c(NC3CCN(Cc4ccccc4)CC3)ncnc2s1 | 470 | 1020 | > 20 | Activity (MV4-11): Dose-dependent effect
14 | FC(F)(F)Cc1cc2c(NC3CCN(Cc4ccncc4)CC3)ncnc2s1 | 2700 | – | – | –
15 | CNCCCOc1cccc(CN2CCC(Nc3ncnc4sc(CC(F)(F)F)cc34)CC2)c1 | 1120 | 1650 | 9.51 | –
16 | FC(F)(F)Cc1cc2c(NC3CCN(Cc4ccc(-c5ccccc5)cc4)CC3)ncnc2s1 | – | – | – | inhibition [4]: 4.6%
17 | Cc1cccc(CN2CCC(CNc3ncnc4sc(CC(F)(F)F)cc34)CC2)c1 | 3800 | – | – | –
18 | FC(F)(F)Cc1cc2c(NC3CCN(CCc4ccccc4)CC3)ncnc2s1 | 1800 | – | – | –
19 | N#Cc1ccc(OCCCN2CCN(c3ncnc4sc(CC(F)(F)F)cc34)CC2)cc1 | 430 | 1020 | 9.12 | Activity (MV4-11): Dose-dependent effect

Row | SMILES | IC50 [1] [nM] | IC50 (MV4-11) [nM] | IC50 (K562) [µM] | also measured
20 | FC(F)(F)Cc1cc2c(NC3CCN(Cc4ccc5ccccc5c4)CC3)ncnc2s1 | – | – | – | inhibition [4]: 15.6%
21 | O=[N+]([O-])c1cccc(CN2CCC(Nc3ncnc4sc(CC(F)(F)F)cc34)CC2)c1 | – | – | – | inhibition [4]: 43%
22 | Nc1cccc(CN2CCC(Nc3ncnc4sc(CC(F)(F)F)cc34)CC2)c1 | 1260 | – | – | –
23 | FC(F)(F)Cc1cc2c(NC3CCN(Cc4ccco4)CC3)ncnc2s1 | 4690 | – | – | –
24 | N#Cc1ccc(NCCN2CCN(c3ncnc4sc(CC(F)(F)F)cc34)CC2)cc1 | > 20000 | – | – | –
25 | FC(F)(F)Cc1cc2c(NC3CCN(CC4CC4)CC3)ncnc2s1 | 770 | 6490 | > 20 | –
26 | FC(F)(F)Cc1cc2c(NC3CCN(Cc4ccc(C(F)(F)F)cc4)CC3)ncnc2s1 | – | – | – | inhibition [4]: -2.5%
27 | CC1(C)CN=C(N2CCN(c3ncnc4sc(CC(F)(F)F)cc34)CC2)S1 | – | 640 | > 20 | –
28 | Fc1ccc(CN2CCC(CNc3ncnc4sc(CC(F)(F)F)cc34)CC2)cc1 | 1170 | 2980 | > 20 | –
29 | FC(F)(F)Cc1cc2c(NCC3CCN(Cc4ccccc4)CC3)ncnc2s1 | 2240 | 2330 | > 20 | –
30 | Fc1ccc(CN2CCC(Nc3ncnc4sc(CC(F)(F)F)cc34)CC2)cc1 | 2000 | 6320 | > 20 | –
31 | N#Cc1ccc(CN2CCC(CNc3ncnc4sc(CC(F)(F)F)cc34)CC2)cc1 | – | – | – | inhibition [4]: 33.4%
32 | CN(C)CCCOc1cccc(CN2CCC(Nc3ncnc4sc(CC(F)(F)F)cc34)CC2)c1 | 7350 | – | – | –
33 | NCCOc1cccc(CN2CCC(Nc3ncnc4sc(CC(F)(F)F)cc34)CC2)c1 | 1220 | 4150 | > 20 | –
34 | FC(F)(F)Cc1cc2c(NC3CCNCC3)ncnc2s1 | 32800 | – | – | –
35 | FC(F)(F)Cc1cc2c(Nc3ccc(Cc4ccccc4)cc3)ncnc2s1 | – | – | – | inhibition [4]: 2%
36 | CCCN1CCC(Nc2ncnc3sc(CC(F)(F)F)cc23)CC1 | 5670 | – | – | –
37 | COc1ccc(CN2CCC(Nc3ncnc4sc(CC(F)(F)F)cc34)CC2)cc1 | 640 | 2420 | > 20 | –
